Columns and labels:
p300 = p300 (Homo sapiens, UniProt Q09472); assay: Immunoblotting of p300 degradation in prostate cancer cells; type: cell-based; settings: for p300 degradation in prostate cancer cells: immunoblot, 24 h
Procedure, shortened: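 AR-positive and AR-negative prostate cancer cells were exposed for 24 h to a range of concentrations of the test compound (Se-nanoparticle-loaded peptide PROTAC). Cells were PBS-washed three times before harvest and lysates were immunoblotted for p300. Secondary antibody was applied for 1 h at room temperature, with 3 × 5 min TBST washes. Detection was by ECL chemiluminescence.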

CBP = CBP (Homo sapiens, UniProt Q92793); assay: Immunoblotting of CBP in prostate cancer cells; type: cell-based; settings: immunoblot
Chain of CBP (Q92793 whole entry): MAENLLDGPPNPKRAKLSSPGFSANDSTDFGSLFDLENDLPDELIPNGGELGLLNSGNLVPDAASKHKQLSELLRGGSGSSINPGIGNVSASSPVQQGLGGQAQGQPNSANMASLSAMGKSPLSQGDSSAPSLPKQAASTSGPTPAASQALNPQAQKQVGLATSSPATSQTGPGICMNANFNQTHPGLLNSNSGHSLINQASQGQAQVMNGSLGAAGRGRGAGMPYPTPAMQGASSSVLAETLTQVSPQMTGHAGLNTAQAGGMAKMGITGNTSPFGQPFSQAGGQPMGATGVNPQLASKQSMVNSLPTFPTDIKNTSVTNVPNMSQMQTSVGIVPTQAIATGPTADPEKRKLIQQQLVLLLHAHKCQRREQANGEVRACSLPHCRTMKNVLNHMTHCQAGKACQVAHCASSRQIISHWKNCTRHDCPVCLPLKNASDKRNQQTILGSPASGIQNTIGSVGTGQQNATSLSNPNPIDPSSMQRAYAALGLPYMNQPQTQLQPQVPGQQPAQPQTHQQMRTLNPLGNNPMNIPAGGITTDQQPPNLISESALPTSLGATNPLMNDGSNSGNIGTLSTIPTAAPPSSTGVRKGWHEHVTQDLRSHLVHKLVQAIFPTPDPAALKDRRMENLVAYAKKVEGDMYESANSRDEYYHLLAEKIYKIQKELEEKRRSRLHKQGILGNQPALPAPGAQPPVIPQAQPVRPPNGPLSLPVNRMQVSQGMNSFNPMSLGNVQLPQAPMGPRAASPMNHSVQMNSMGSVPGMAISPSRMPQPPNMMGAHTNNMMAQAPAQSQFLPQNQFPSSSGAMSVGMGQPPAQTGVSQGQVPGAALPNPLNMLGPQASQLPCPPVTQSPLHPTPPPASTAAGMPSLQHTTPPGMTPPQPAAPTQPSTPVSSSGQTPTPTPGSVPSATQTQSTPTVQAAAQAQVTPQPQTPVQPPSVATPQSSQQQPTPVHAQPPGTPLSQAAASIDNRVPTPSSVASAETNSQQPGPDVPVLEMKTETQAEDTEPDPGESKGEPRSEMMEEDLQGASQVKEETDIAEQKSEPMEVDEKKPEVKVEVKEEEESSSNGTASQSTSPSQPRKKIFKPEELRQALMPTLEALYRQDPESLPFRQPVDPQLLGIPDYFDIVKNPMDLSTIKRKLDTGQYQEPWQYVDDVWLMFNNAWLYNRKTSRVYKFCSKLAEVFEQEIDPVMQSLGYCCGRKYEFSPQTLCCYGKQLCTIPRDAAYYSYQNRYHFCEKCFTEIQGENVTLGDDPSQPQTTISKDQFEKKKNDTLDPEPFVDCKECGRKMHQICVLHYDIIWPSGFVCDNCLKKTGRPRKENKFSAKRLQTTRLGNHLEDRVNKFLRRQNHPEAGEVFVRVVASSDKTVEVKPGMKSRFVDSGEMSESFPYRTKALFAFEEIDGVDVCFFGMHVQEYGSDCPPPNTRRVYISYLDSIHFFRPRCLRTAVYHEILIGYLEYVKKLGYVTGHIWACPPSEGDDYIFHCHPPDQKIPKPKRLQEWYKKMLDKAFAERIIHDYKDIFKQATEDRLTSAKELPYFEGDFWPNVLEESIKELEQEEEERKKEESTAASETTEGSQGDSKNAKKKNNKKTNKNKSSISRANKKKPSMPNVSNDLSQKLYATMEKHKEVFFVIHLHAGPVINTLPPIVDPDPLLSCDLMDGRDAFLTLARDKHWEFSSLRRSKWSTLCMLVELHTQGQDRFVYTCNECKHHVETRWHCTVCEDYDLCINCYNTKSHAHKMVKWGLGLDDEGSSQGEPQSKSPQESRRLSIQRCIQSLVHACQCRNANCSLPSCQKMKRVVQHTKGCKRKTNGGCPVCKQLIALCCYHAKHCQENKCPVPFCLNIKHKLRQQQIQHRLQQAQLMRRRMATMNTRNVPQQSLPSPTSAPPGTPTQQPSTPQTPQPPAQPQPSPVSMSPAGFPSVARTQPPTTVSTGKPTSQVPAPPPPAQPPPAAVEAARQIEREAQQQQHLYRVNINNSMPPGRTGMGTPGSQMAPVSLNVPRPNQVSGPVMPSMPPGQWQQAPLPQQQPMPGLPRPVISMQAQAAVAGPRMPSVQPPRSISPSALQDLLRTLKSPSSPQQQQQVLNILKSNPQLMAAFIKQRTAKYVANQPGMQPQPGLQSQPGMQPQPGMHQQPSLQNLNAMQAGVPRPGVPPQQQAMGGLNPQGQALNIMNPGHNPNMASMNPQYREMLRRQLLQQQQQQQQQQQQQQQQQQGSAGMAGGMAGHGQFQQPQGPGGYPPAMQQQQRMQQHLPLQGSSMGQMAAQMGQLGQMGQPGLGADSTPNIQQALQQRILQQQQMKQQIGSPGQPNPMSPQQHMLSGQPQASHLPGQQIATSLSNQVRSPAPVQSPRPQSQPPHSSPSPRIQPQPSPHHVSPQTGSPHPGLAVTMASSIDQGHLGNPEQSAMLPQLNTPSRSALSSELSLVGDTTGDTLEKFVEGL
Procedure, shortened: (§1)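 Drug treatment lasted 24 h unless otherwise stated. Cells were PBS-washed, lysed, and lysates spun at 13,000×g for 15 min at 4 °C, then BCA-quantified and boiled 5 min. Equal protein was run on 6–10% Tris-glycine SDS-PAGE and transferred to PVDF. Membranes were blocked 1 h in 5% milk, incubated with primary antibody (in 3% BSA/TBST) overnight at 4 °C, then secondary antibody 1 h at room temperature. Detection was by ECL.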

CWR22Rv1 xenografts = assay: CWR22Rv1 xenograft mouse model; type: in vivo, BALB/c nude mice
Procedure, shortened: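 Thirty-five male 4-week-old BALB/c nude mice were randomised into 7 groups of 5. Each received 6 × 10⁶ 22Rv1 cells mixed 1:1 with Matrigel, injected s.c. into the right shoulder. After tumours formed, dosing was i.p. every other day for 21 days, with reference agents also at 5 mg/kg. Volume was calculated as length × width²/2. Tumours went to H&E or IHC, scored as intensity (0–3) × positive-cell percentage grade (1–4).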

PC-3 xenografts = assay: PC-3 xenograft mouse model; type: in vivo, BALB/c nude mice
Procedure, shortened: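 Twenty-five male 4-week-old BALB/c nude mice were randomised into 5 groups of 5 and received 8 × 10⁶ PC-3 cells s.c. into the right shoulder. Dosing began once tumours reached about 200 mm³, about 3 weeks later. Mice received PBS, peptide control, nano vehicle, test compound or a reference inhibitor at 5 mg/kg i.p. every other day for 18 days. Volume was calculated as length × width²/2. Tumours and organs went to H&E, Ki-67 and TUNEL staining. Mean ± SD, t-test.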

[1] = Biodistribution by fluorescence imaging; type: in vivo, mice; settings: rhodamine-labeled drug, i.p., PC-3 xenograft models, 0-72 h
Procedure, shortened: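 Tumour-bearing mice received rhodamine B-labelled test compound i.p., with injections timed to give exposures of 0, 12, 24, 48 and 72 h. Mice were then euthanised. Heart, liver, spleen, lungs and kidneys were excised and imaged at once on a small-animal in vivo fluorescence system. Distribution was scored by fluorescence intensity.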

[2] = system: prostate cancer cells (PC-3, DU145, C4-2, CWR22Rv1); assay: Colony formation assay; type: cell-based; settings: 20 days treatment
Procedure, shortened: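 Cells were plated in 6-well plates and allowed to attach for 48 h. They were then treated with graded concentrations of test compound for 20 days. Wells were PBS-washed, fixed 30 min in 4% paraformaldehyde and stained 30 min with 0.1% crystal violet. Colonies were counted from images.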

C4-2 and PC-3 cells = assay: Apoptosis detection by flow cytometry; type: cell-based, human; settings: high concentrations, 24 h
Procedure, shortened: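 Cells were plated at 3 × 10⁵ cells/ml in 6-well plates. Treatment ran 24 h with test compound alongside untreated, nano vehicle and free peptide controls. Cells were harvested, stained with an apoptosis detection kit per its protocol and analysed on a FACSCalibur flow cytometer.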

NE1.3 and H660 cells = assay: Apoptosis detection by flow cytometry; type: cell-based; settings: 24 h
Procedure, shortened: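 NE1.3 cells were grown in medium with 10% androgen-removed FBS. H660 cells were grown in RPMI 1640 with 5% FBS, insulin, transferrin, selenite, hydrocortisone, β-estradiol and 4 mM final L-glutamine. Cells were seeded at 3 × 10⁵ cells/ml in 6-well plates and exposed for 24 h to test compound, untreated, nano vehicle or peptide controls. They were processed with an apoptosis detection kit per protocol and analysed on a FACSCalibur flow cytometer.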

prostate cancer cells [3] = assay: Wound healing and transwell invasion assays; type: cell-based; settings: wound healing 24 h and 48 h; transwell 36 h
Procedure, shortened: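 For wound healing, confluent PC3 and DU145 monolayers were scratched with a 200 μl tip and rinsed with PBS. Test compound was added in serum-free medium, and wounds were photographed at 24 h and 48 h.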

prostate cancer cells [4] = assay: Cell internalization by confocal microscopy and flow cytometer; type: cell-based; settings: 500 nM rhodamine-labeled drug
Procedure, shortened: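 C4-2 cells were incubated with 500 nM rhodamine-labelled test compound, and nuclei were stained with DAPI. Imaging was by confocal microscopy, with identical excitation wavelength and detector gain for all images.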

p53 = assay: Immunoblotting of p53 and downstream proteins; type: cell-based; settings: C4-2 and CWR22Rv1 cells, 1μM
Procedure, shortened: as §1

[5] = molecular target: p300/MDM2 binding in 293T cells (Homo sapiens, UniProt Q00987+Q09472); assay: Co-immunoprecipitation of p300 and MDM2; type: cell-based; settings: 293T cells transfected with HA-p300 or Flag-MDM2
Procedure, shortened: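 293T cells were transfected with HA-p300 or Flag-MDM2 plasmids. They were lysed 15 min on ice in IP buffer with protease and phosphatase inhibitors, then spun at 13,000×g for 15 min at 4 °C. Supernatants were incubated with anti-HA agarose beads for 12 h at 4 °C, with or without test compound. Beads were washed, boiled 5 min in loading buffer and analysed by Western blot.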

[6] = molecular target: rhodamine-labeled peptide p300 PROTAC drug; assay: fluorescence polarisation
[7] = system: prostate cancer cells (C4-2, CWR22Rv1, PC-3, DU145); assay: Cell viability assay, AR-positive and AR-negative prostate cancer cells; type: cell-based; settings: 48 h treatment
Procedure, shortened: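 Cells were seeded in 96-well plates in multiple wells and allowed to adhere. They were then exposed for 48 h to graded concentrations of test compound, nano vehicle (Se nanoparticles without peptide) or free peptide. CCK-8 reagent was added for 2 h, then absorbance was read at 450 nm. Data were normalised to the untreated group and given as mean ± SD.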

Chain of p300 (Q09472 whole entry): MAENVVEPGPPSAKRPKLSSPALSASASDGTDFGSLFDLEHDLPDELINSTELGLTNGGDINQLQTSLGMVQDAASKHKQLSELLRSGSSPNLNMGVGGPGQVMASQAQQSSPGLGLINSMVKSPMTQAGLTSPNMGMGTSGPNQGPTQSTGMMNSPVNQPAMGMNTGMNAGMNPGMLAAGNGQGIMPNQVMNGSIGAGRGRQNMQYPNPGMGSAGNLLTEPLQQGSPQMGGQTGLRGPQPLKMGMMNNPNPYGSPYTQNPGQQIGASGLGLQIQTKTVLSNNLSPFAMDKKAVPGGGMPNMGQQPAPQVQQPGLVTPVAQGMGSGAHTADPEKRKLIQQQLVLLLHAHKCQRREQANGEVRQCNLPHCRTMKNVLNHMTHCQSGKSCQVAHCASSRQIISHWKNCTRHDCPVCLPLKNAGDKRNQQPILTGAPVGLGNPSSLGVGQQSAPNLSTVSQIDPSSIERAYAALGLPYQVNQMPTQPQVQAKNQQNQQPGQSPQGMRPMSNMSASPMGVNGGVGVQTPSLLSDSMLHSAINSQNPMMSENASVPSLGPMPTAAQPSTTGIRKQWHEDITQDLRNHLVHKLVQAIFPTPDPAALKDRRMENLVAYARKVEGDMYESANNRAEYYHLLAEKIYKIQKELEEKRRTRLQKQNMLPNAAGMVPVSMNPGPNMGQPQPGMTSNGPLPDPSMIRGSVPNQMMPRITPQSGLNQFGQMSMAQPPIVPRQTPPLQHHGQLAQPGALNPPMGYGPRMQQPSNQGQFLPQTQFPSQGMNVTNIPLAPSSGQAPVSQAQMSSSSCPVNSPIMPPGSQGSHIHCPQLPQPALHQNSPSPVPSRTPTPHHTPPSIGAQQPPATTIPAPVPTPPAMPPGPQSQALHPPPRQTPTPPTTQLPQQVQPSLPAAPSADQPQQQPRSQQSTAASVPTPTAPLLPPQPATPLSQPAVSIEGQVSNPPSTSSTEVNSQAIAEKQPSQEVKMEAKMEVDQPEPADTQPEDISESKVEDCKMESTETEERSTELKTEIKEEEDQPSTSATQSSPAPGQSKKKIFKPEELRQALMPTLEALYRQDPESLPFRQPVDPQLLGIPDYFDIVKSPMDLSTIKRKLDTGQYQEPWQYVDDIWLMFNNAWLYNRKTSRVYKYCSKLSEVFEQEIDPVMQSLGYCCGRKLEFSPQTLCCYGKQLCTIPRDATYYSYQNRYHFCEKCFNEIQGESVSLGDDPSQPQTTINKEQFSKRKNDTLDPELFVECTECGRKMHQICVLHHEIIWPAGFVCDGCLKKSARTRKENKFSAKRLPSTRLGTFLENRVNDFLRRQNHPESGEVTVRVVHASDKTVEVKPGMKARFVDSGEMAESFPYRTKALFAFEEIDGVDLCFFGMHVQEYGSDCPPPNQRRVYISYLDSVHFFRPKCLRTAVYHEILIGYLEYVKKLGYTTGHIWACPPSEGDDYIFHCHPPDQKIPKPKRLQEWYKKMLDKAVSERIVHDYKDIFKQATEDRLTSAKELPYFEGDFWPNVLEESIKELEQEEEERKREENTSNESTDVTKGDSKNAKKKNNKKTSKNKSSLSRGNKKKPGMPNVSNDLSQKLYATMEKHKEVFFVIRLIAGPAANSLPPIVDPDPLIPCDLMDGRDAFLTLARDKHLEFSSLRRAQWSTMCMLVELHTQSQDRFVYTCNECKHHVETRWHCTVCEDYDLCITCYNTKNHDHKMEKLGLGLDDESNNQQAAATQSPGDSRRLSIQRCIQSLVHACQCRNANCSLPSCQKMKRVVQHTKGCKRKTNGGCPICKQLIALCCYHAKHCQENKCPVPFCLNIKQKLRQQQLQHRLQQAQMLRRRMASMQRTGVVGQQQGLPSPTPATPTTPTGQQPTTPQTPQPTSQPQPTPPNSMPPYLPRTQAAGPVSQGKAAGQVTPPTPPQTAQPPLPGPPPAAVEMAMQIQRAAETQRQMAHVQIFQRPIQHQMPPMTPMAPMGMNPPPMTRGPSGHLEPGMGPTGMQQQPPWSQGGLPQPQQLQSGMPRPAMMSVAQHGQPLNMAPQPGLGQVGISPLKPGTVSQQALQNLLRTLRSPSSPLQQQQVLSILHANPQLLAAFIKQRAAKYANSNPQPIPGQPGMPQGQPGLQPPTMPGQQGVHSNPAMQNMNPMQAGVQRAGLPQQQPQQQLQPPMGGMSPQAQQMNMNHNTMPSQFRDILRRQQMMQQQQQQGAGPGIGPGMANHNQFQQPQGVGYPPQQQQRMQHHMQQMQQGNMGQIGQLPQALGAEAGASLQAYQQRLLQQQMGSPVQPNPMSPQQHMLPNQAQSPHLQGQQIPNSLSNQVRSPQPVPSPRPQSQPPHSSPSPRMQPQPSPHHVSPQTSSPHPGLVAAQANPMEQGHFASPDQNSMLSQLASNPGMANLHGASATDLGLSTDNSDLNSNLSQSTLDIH

In the case of “CPWIWDGDNKDDNSTDGGGSGGGTSFEQFWAWLWP [p300 PROTAC drug]”, the “Concentration eliminating the p300 protein” value (p300; different prostate cancer cell lines) is reported as “under 1 μM”, the “p300 degradation in prostate cancer cells” value (p300) is reported as “effectively degraded p300” and the “Reduction of CBP in prostate cancer cells” value (CBP) is reported as “notably weaker compared to its effect on p300”. For the same substance, the “Effect on CWR22Rv1 tumor growth” value (CWR22Rv1 xenografts; 5 mg/kg i.p. every other day for 21 days, n = 5 per group) was “significant efficacy in vivo”, the “IHC of CWR22Rv1 tumors (p300, AR, Ki-67, TUNEL)” value (CWR22Rv1 xenografts; 5 mg/kg i.p., n = 5) was “effectively degraded the p300, AR and Ki-67, and effectively induced the increase of tumor apoptosis” and the “Efficacy relative to comparator drugs, CWR22Rv1 model” value (CWR22Rv1 xenografts; all at 5 mg/kg i.p. every other day) was “better efficacy compared with I-CBP112, dCBP-1, and JQAD1”. For the same substance, the “Effect on PC-3 tumor growth” value (PC-3 xenografts; 5 mg/kg i.p. every 2 days for 18 days, n = 5 per group) was “significant efficacy in vivo”, the “Efficacy relative to I-CBP112, PC-3 model” value (PC-3 xenografts; same dose, 5 mg/kg) was “better efficacy compared to small molecular p300/CBP inhibitor I-CBP112 at the same dose” and the Biodistribution [1] was “accumulated within the tumor”. For the same substance, the Colony formation [2] was “effectively inhibited colony formation”, the “Apoptosis induction, AR-positive and AR-negative cell lines” value (C4-2 and PC-3 cells) was “effectively induced apoptosis” and the “Apoptosis induction, NEPC cells” value (NE1.3 and H660 cells) was “effectively induced apoptosis”. The Migration and invasion (prostate cancer cells [3]) was “effectively inhibit the migration and invasion”, the Cell internalization (prostate cancer cells [4]) was “internalization of the p300 PROTAC drug in a time-dependent manner” and the “Protein level of p53 and downstream proteins” value (p53) was “effectively increased the protein level of p53 and its downstream proteins”. The “Binding of p300 to MDM2 in presence of drug” value [5] was “significantly enhanced”.

“MDM2 N-terminal domain (domain or fragment)” gave a Kd [6] of 101 nM.

In the case of JQAD1 [reference compound], the “p300 degradation in prostate cancer cells” value (p300) is reported as “poor performance”.

For p300 CH1 domain (domain or fragment), the Kd [6] was 78.3 nM.

With “CPWIWDGDNKDDNSTDGGGSGGGTSFEQFWAWLWP [free peptide control]” the “Toxicity in prostate cancer cells (cell viability)” value [7] was “no toxicity”.

Source: paper PMC11261775 (eBioMedicine, 2024)
